Source: article PMC9305226 (Clinical Pharmacology in Drug Development, 2022)

Experiments:
Assay type in all cases: in vivo, human
[1] = Plasma insulin lispro pharmacokinetics after a single subcutaneous dose; conditions: for median tmax: healthy Japanese men, single s.c. 0.3 U/kg, plasma, n = 36
Procedure, shortened: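 Venous blood drawn into K-EDTA tubes predose, then every 15–60 min over the 10 h clamp. Samples centrifuged within 20 min; plasma held at –60 to –80°C. Analysis by LC-MS/MS specific for lispro over endogenous insulin: protein precipitation plus solid-phase extraction, bovine insulin internal standard, C18 gradient at 40°C. Calibration was 1/x2-weighted linear over 100–8000 pg/mL. Noncompartmental parameters; log-values by mixed model, ratios back-transformed.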

[2] = system: healthy Japanese male subjects; experiment: 10-hour euglycemic clamp; conditions: ratio of geometric means, linear mixed effects model, n = 36, 95%CI
Procedure, shortened: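 Randomized double-blind 2-period crossover, single s.c. 0.3 U/kg per period, 7–18 day washout. After ≥10 h overnight fast, baseline BG was the mean of readings at –30, –20, –10 and –1 min (clamp skipped if <70 mg/dL). BG measured every 1 min; 10% glucose infusion auto-adjusted to hold BG 5 mg/dL below baseline for 10 h. Body-weight-standardized GIR smoothed (LOESS, tension 0.06). Log-parameters analysed by mixed model (period, sequence, treatment fixed; subject random), back-transformed.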

[3] = system: healthy Japanese male subjects; experiment: Safety and tolerability of single doses; conditions: single s.c. 0.3 U/kg, healthy Japanese men; all TEAEs mild or moderate
[4] = ratio of geometric means, linear mixed effects model, n = 36, 90%CI

| Substance | median tmax [1] [h] | AUCinf, Mean Ratio SAR‐Lis/Ly‐Lis‐Jp, point estimate (90%CI) [1, 4] | AUClast, Mean Ratio SAR‐Lis/Ly‐Lis‐Jp, point estimate (90%CI) [1, 4] | Cmax, Mean Ratio SAR‐Lis/Ly‐Lis‐Jp, point estimate (90%CI) [1, 4] | t1/2z, Mean Ratio SAR‐Lis/Ly‐Lis‐Jp, point estimate (90%CI) [1, 4] | GIRmax, Mean Ratio SAR‐Lis/Ly‐Lis‐Jp, point estimate (95%CI) [2] | GIR‐AUC0‐10h, Mean Ratio SAR‐Lis/Ly‐Lis‐Jp, point estimate (95%CI) [2] | Tolerability of single doses [3] |
| --- | --- | --- | --- | --- | --- | --- | --- | --- |
| insulin lispro [SAR‐Lis] | 1 | 1.00 (0.97‐1.02) | 1.00 (0.97‐1.02) | 0.99 (0.93‐1.05) | 1.03 (0.96‐1.11) | 1.07 (1.00‐1.15) | 1.07 (0.99‐1.15) | well tolerated |
| insulin lispro [Ly‐Lis‐Jp, reference compound] | 1 |  |  |  |  |  |  | well tolerated |
